Experimental data of several laboratories.
Each line is one published result; the experiments were not run side by side.
Target: Inhibitor of nuclear factor kappa-B kinase subunit beta (IKBKB, Homo sapiens, UniProt O14920)

O=C(O)[C@H]1[C@H](Cn2nnc3ccccc3c2=O)CC[C@@H]1C(=O)c1ccc(OCCC2CCOCC2)cc1
remaining binding (cell-free assay, competition with immobilised ligand; 1 µM): 100%

Cc1ccc(C(=O)Nc2ccc(CN3CCN(C)CC3)c(C(F)(F)F)c2)cc1C#Cc1cnc2cccnn12
remaining activity (enzyme activity, inhibitor; 23.5 nM): 37%

CCN(CC)CCNC(=O)c1c(C)[nH]c(/C=C2\C(=O)Nc3ccc(F)cc32)c1C
inhibition (enzyme activity, inhibitor; 0.3 µM): -1%

CCCCNc1ncc2c(-c3ccc(F)cc3)nn(C[C@H]3CC[C@H](N)CC3)c2n1
inhibition (target engagement in cells, inhibitor, chemoproteomics; 20 mM): -14.9%

CCN1CCC2(CC1)NC(=O)c1c(c3ccc(Cl)c(Cl)c3n1C)C2C#N (racemic)
ΔTm (thermal stability, DSF; 10 µM): 0 °C

O=C(NCCCC1CCCCC1)c1ccc(CNC(=O)c2cnn(-c3ccccc3)c2C(F)(F)F)cc1
remaining binding (cell-free assay, competition with immobilised ligand; 0.1 µM): 100%

O=C(Nc1cnn(-c2csc(C(=O)NC3COC3)c2)c1)Nc1ccccc1Cl
remaining activity (enzyme activity, inhibitor; 5 µM): 95.6%

O=c1c2ccccc2[nH]c(=S)n1CCN1CCC(=C(c2ccc(F)cc2)c2ccc(F)cc2)CC1
remaining activity (enzyme activity, inhibitor; 0.5 µM): 99.5%

CN(C)C1CCN(CC#Cc2nn(C3CCCC3)c3nc(NCc4ccccc4)ncc23)C1 (centres unmarked)
inhibition (enzyme activity, inhibitor, FRET; 10 µM): 2%

CC(C)(O)[C@H]1CC[C@H](Nc2ccc3ncc(-c4cccc(C(F)(F)F)c4)n3n2)CC1
remaining activity (enzyme activity, inhibitor; 1 µM): 95.4%

N#CC1(c2ccccn2)CCN(Cc2cc(C(=O)N3CCCC3)c(=O)n3ccccc23)CC1
remaining binding (cell-free assay, competition with immobilised ligand; 1 µM): 99%

O=c1cc(-c2cccc3c2Sc2ccccc2S3)oc(N2CCOCC2)c1
remaining activity (enzyme activity, inhibitor; 0.5 µM): 101%

Cc1sc(C(=O)NC2COC2)cc1-n1cc(NC(=O)Nc2c(F)cccc2Cl)cn1
remaining activity (enzyme activity, inhibitor; 10 µM): 86.8%

Cn1c2c(c3ccc(Cl)c(Cl)c31)C(C#N)C1(CCNCC1)NC2=O (racemic)
ΔTm (thermal stability, DSF; 10 µM): 0.6 °C

COc1cc(Nc2cnc(C#N)c(O[C@H](C)CN(C)C)n2)ncc1-c1cnn(C)c1
remaining activity (enzyme activity, inhibitor, radiometric; 10 µM): 86%

CC(C)(C)C(=O)c1sc(NC2CCCCC2)nc1N
remaining activity (enzyme activity, inhibitor; 10 µM): 99%

CNC(=O)c1cc(Oc2ccc(NC(=O)Nc3ccc(Cl)c(C(F)(F)F)c3)cc2)ccn1
inhibition (enzyme activity, inhibitor; 0.3 µM): -5%

O=C1c2ccccc2-c2n[nH]c3cccc1c23
activity vs control (enzyme activity, inhibitor; 0.5 µM): 75.8%

c1ccc(CNc2nc(N3CCOc4ccccc43)nc3c2CCCC3)cc1
inhibition (target engagement in cells, inhibitor, chemoproteomics; 20 mM): -6.4%

N#CCCc1ccc2c(c1)-c1[nH]c3ccc([N+](=O)[O-])cc3c1CC(=O)N2
remaining signal (cell-free assay; 0.5 µM): 96.3%

O=C(CSc1nc2nccnc2c(=O)n1CCc1ccccc1)Nc1nccs1
inhibition (enzyme activity, inhibitor; 10 µM): 12%

CN(c1ncccc1CNc1nc(Nc2ccc3c(c2)CC(=O)N3)ncc1C(F)(F)F)S(C)(=O)=O
inhibition (enzyme activity, inhibitor; 1 µM): 12.7%

COc1cc2ncnc(Nc3ccc(Oc4ccccc4)c(C)c3C)c2cc1OC
inhibition (enzyme activity, inhibitor; 1 µM): 3%

O=C(Nc1cccnn1)N1CC(C/C=C/c2cncc(Oc3ccc(C(F)(F)F)cn3)n2)C1
remaining binding (cell-free assay, competition with immobilised ligand; 1 µM): 94%

CCCOc1ccc(OC)c(F)c1C(=O)c1ccc(C(=O)N[C@@H]2CNC[C@H]2NC(=O)c2ccc3[nH]ncc3c2)cc1
remaining activity (enzyme activity, inhibitor; 10 µM): 62%

C[C@@H]1CN(c2cc(-c3nn(C)c4ccc(OC5(C)CC5)cc34)ncn2)C[C@H](C)O1
remaining binding (cell-free assay, competition with immobilised ligand; 1 µM): 76%

CC(C)(C)c1nc2c(s1)c1nc(N)ncc1c1ccc(NS(=O)(=O)c3c(F)cccc3F)c(F)c12
remaining activity (enzyme activity, inhibitor, radiometric; 1 µM): 79%

Cn1c(=O)n(-c2ccc(C(C)(C)C#N)cc2)c2c3cc(-c4cnc5ccccc5c4)ccc3ncc21
remaining activity (enzyme activity, inhibitor; 10 µM): 92%

Cc1cnc(NC2CCOCC2)nc1-n1cnc(C(=O)NC(CN)c2cc(F)cc(Cl)c2)c1 (centres unmarked)
remaining activity (enzyme activity, inhibitor, radiometric; 1 µM): 100%

Cc1ccc(C(=O)NCc2ccsc2)cc1C#Cc1cn(C(C)C)c2ncnc(N)c12
activity vs control (enzyme activity, inhibitor; 1 µM): 108%

CCS(=O)(=O)c1cc2cc(C[C@](O)(CC(C)(C)c3ccc(F)cc3C(N)=O)C(F)(F)F)[nH]c2cn1
remaining binding (cell-free assay, competition with immobilised ligand; 1 µM): 91%

Cn1c2c(c3ccc(Cl)c(Cl)c31)C(C#N)C1(CCCC1)NC2=O (centres unmarked)
ΔTm (thermal stability, DSF; 10 µM): -0.7 °C

CC1=C(C#N)[C@@H](c2ccc3[nH]nc(C)c3c2)C(C#N)=C(c2ccc(Cl)cc2)N1
remaining binding (cell-free assay, competition with immobilised ligand; 1 µM): 100%

Nc1nc(Nc2ccccc2)sc1C(=O)c1c(F)cccc1F
remaining activity (enzyme activity, inhibitor; 10 µM): 82%

O=C(Nc1cccnn1)N1CCC(=Cc2cccc(Oc3ccc(C(F)(F)F)cn3)c2)CC1
remaining binding (cell-free assay, competition with immobilised ligand; 1 µM): 83%

FC(F)(F)Oc1cccc(-c2cnc3ccc(-c4ccncc4)nn23)c1
activity vs control (enzyme activity, inhibitor, radiometric; 1 µM): 94%

Cn1c2c(c3ccc(Cl)c(Cl)c31)C(C#N)C1(CCOCC1)NC2=O (centres unmarked)
ΔTm (thermal stability, DSF; 10 µM): -0.4 °C

Cc1ccc(NC(=O)c2ccc(CN3CCN(C)CC3)cc2)cc1Nc1nc(-c2cccnc2)cs1
remaining signal (cell-free assay; 0.5 µM): 97.8%

CC/C(=N\NC(=O)NCc1cccc(O)c1)c1ccc(O)c(C)c1O
inhibition (enzyme activity, inhibitor; 0.1 µM): -0.9%

Cc1ccc(Nc2nccc(N(C)c3ccc4c(C)n(C)nc4c3)n2)cc1S(N)(=O)=O
inhibition (enzyme activity, inhibitor; 0.3 µM): 3%

Cn1c2c(Cl)c(Cl)ccc2c2cn[nH]c(=O)c21
ΔTm (thermal stability, DSF; 10 µM): -0.1 °C
